According to paper PMC3698760 (Journal of the American Heart Association: Cardiovascular …, 2013):
“Also recorded” adds a separate entry of the source.

Legend:
[1] = test system: C‐reactive protein (CRP); experiment: Plasma high-sensitive CRP by ELISA; format: in vivo; conditions: low (10 mg/kg) and high (50 mg/kg) doses, 16 weeks, apoE−/− mice
Procedure, shortened: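 Overnight-fasted plasma collected from high-fat-fed apoE−/− mice after 16 weeks of i.p. dosing 3 times weekly (10 or 50 mg/kg per day, or scrambled peptide). High-sensitivity CRP and MCP-1 were quantified with commercial ELISA kits.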

[2] = target: ABCA1 (Homo sapiens, UniProt O95477); experiment: Probucol-inhibitable, ABCA1-specific cholesterol efflux in A172 cells; format: cell-based; conditions: probucol 10 μmol/L
Sequence of ABCA1 (O95477 whole entry): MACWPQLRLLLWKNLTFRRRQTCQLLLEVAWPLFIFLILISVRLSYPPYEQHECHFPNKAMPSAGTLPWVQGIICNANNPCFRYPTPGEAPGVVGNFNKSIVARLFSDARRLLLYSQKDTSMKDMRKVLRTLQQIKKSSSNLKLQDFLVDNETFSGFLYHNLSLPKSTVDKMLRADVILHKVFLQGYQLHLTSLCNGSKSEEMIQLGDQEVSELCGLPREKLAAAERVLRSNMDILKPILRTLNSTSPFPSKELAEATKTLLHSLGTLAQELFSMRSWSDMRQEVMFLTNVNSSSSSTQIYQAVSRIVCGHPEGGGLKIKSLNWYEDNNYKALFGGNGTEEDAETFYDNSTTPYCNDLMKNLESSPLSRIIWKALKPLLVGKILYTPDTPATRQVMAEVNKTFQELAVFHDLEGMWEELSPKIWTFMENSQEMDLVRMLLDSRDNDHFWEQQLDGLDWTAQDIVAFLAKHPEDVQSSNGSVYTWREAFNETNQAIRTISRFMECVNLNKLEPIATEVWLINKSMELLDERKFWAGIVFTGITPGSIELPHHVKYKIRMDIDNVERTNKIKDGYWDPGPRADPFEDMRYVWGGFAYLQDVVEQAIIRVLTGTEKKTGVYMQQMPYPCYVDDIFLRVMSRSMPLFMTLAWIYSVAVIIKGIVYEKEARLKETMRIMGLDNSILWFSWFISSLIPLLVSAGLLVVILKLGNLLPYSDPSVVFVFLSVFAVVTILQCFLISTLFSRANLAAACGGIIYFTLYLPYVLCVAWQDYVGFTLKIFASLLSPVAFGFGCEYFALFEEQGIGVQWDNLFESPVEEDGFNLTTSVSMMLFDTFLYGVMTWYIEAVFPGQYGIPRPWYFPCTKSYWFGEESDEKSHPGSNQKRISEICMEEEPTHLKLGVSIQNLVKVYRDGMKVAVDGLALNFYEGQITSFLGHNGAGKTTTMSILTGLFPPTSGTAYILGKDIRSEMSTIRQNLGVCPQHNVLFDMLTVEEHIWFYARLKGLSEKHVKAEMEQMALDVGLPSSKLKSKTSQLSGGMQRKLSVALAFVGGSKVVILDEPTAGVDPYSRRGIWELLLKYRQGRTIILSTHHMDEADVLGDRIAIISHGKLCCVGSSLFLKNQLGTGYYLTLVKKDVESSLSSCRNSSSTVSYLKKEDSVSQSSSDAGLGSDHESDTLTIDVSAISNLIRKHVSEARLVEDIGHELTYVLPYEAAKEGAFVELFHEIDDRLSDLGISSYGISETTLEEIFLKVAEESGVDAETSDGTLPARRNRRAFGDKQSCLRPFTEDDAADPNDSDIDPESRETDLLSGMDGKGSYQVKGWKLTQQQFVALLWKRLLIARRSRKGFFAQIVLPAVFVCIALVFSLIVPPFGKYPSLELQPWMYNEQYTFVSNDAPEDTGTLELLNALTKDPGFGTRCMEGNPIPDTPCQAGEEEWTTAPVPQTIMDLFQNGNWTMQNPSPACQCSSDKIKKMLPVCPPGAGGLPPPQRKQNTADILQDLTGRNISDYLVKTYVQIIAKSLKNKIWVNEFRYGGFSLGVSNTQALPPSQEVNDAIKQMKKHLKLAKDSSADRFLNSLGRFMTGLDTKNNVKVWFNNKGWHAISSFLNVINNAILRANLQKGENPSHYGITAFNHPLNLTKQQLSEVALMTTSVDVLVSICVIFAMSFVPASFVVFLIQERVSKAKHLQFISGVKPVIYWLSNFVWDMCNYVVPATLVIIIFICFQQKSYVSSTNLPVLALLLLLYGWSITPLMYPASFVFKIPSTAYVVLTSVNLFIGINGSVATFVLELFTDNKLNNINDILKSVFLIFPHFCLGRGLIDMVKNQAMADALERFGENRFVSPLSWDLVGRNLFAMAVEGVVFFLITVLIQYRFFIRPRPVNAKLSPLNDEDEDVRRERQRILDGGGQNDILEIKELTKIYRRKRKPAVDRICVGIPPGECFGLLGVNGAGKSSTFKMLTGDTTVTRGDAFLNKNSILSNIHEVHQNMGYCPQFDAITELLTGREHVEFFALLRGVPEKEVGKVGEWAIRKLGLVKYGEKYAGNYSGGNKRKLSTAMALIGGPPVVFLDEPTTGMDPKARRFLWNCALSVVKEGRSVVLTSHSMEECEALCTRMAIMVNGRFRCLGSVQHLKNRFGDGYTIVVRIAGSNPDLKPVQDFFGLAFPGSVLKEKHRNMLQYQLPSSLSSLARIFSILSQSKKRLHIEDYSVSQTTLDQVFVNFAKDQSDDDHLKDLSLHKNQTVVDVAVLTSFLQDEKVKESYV
Procedure, shortened: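 A172 glioblastoma cells, labelled with ³H-cholesterol, were held in serum-free 0.2% BSA medium with 5 μmol/L T0901317 and 5 μmol/L 9-cis-retinoic acid. Cells were exposed for 4 h to 20 μg/mL acceptor, with or without 10 μmol/L probucol. ABCA1-dependent efflux was taken as the probucol-inhibitable fraction.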

[3] = human whole plasma, 60 minutes at 37°C; FAMP5 0.2 to 2.0 mg/mL, ACD-FAMP5 2.0 mg/mL
Procedure, shortened: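 Human whole plasma was incubated with saline, test peptide (0.2 to 2.0 mg/mL) or acridone-labelled peptide (2.0 mg/mL) for 60 min at 37°C. Samples were run on agarose gel electrophoresis with cholesterol staining, transferred to PVDF and immunoblotted with goat anti-human apoA-I antibody. The fluorescent label was visualized on the gel under UV light.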

[4] = test system: RAW264 macrophages; experiment: Ex vivo cholesterol efflux mediated by plasma HDL of treated mice; format: in vivo; conditions: high-dose 50 mg/kg, 16 weeks; apoB-depleted plasma, 8Br-cAMP-treated RAW264 macrophages
Procedure, shortened: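 Plasma collected after 16 weeks of i.p. treatment of high-fat-fed apoE−/− mice. ApoB-depleted plasma served as acceptor for ³H-cholesterol-labelled RAW264 macrophages. Macrophages were pretreated with 0.3 mmol/L 8Br-cAMP and kept in serum-free medium with 0.2% BSA.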

[5] = test system: mouse peritoneal macrophages; experiment: Cellular cholesterol efflux in mouse peritoneal macrophages; format: cell-based; conditions: 20 μg/mL, 4 hours, n=4 to 5
Procedure, shortened: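 Peritoneal macrophages taken from mice injected i.p. with 2 mL 2.9% thioglycollate 90 h earlier, and selected as cells adherent after 2 h. Cells were labelled with ³H-cholesterol and kept in serum-free medium with 0.2% BSA. Efflux to 20 μg/mL acceptor was measured over 4 h.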

[6] = test system: human monocyte‐derived macrophages; experiment: Cellular cholesterol efflux in human monocyte-derived macrophages; format: cell-based; conditions: 20 μg/mL, 4 hours, n=4 to 5
Procedure, shortened: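 Human peripheral blood monocyte-derived macrophages isolated by Lymphoprep gradient. Cells were radiolabelled with ³H-cholesterol and kept in serum-free medium containing 0.2% BSA. Efflux to 20 μg/mL acceptor (apoA-I or test peptide) or no acceptor was measured over 4 h.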

[7] = Circular dichroism; format: physicochemical; conditions: CD spectra in water, 200 to 260 nm
Procedure, shortened: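 Spectra of peptides and human apoA-I (17.8 to 178 μmol/L) recorded at 25°C in a thermostatted quartz cell with 0.1 mm path length, scanning 200–260 nm. Results expressed as mean residue ellipticity (deg cm² dmol⁻¹).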

[8] = Size analysis of HDL interacting with FAMP; conditions: human HDL 2.22 mg/mL, 60 minutes at 37°C; 50, 250, 500 μg/mL FAMP5
Procedure, shortened: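 Human HDL, adjusted to 2.22 mg/mL in saline containing 0.1% EDTA (pH 7.4), was incubated with 50, 250 or 500 μg/mL test peptide for 60 min at 37°C. Samples were run on nondenaturing 5–20% gradient polyacrylamide gel in Tris-glycine (pH 7.5) for 3 h at 20 mA on ice, then stained with Coomassie R-250.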

[9] = test system: apoE‐deficient mice; experiment: Plasma lipoprotein profiles analyzed by HPLC, 16-week treatment; format: in vivo; conditions: 3 times a week, 16 weeks
Procedure, shortened: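 Plasma from apoE−/− mice after 16-week i.p. dosing (3 times weekly) was separated by HPLC into 20 particle-size subfractions. Each subfraction was assayed enzymatically for total cholesterol, free cholesterol, triglycerides and phospholipids; mean±SD.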

[10] = test system: monocyte‐derived macrophages from an ABCA1‐deficient Tangier disease patient; format: cell-based, human; conditions: 20 μg/mL, 4 hours, n=4
Procedure, shortened: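 Peripheral blood monocyte‑derived macrophages came from a healthy volunteer and a Tangier disease patient, with ethics approval and written consent. Cells were isolated by Lymphoprep density separation and labelled with ³H‑cholesterol. Efflux was run in serum‑free 0.2% BSA medium with or without 20 μg/mL human apoA‑I or test peptide for 4 h. n=4; mean±SD.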

[11] = test system: A172 human glioblastoma; experiment: Cellular cholesterol efflux in A172 human cells; format: cell-based; conditions: 4 hours
Procedure, shortened: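 A172 human glioblastoma cells were grown in DMEM with 10% FBS and antibiotics, then labelled with ³H‑cholesterol. Efflux ran in serum‑free medium with 0.2% BSA, 5 μmol/L T0901317 and 5 μmol/L 9‑cis‑retinoic acid, with or without 10 μmol/L probucol. Acceptor was human apoA‑I or test peptide at 20 μg/mL, or a molar dose series, for 4 h. n=4–5; mean±SD.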

[12] = test system: apoE−/− mice fed a high‐fat diet; experiment: Aortic atherosclerotic lesion formation, 16-week treatment; format: in vivo; conditions: high-dose 50 mg/kg i.p. 3 times per week, 16 weeks; Oil Red O; mean±SD; P<0.01 vs scrambled
Procedure, shortened: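 Male apoE−/− mice, bought at six weeks, fed a high-fat diet (0.5% cholesterol, 10% fat) and dosed i.p. 3 times per week for 16 weeks: test peptide at 10 or 50 mg/kg per day, or scrambled peptide. Whole aortas were then stained with Oil Red O. Lesion area was scored by image analysis as percentage of aorta from ascending aorta to abdominal bifurcation.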

[13] = high-dose 50 mg/kg per day i.p., n=7, mean±SD
[14] = low-dose 10 mg/kg per day i.p., n=5, mean±SD

H-ALEHLFTLYEKALKALEDLLKKLL-OH [FAMP5]
plasma high‐sensitive CRP levels [1]: equally suppressed | percentage of probucol‐inhibitable, ABCA1‐specific cholesterol efflux [2]: significantly higher than that in L‐4F; also recorded: significantly lower than human apoA‐I | conversion of α HDL to pre‐β HDL on agarose gel electrophoresis [3]: shifted the α HDL band to the pre‐β HDL position; also recorded: completely converted α HDL to pre‐β HDL | ex vivo cholesterol efflux mediated by HDL of treated mice [4]: significant increase | cholesterol efflux [5]: induced cholesterol efflux significantly more than human apoA‐I | cholesterol efflux [6]: induced cholesterol efflux significantly more than human apoA‐I | α‐helical conformation (CD spectra) [7]: formed strong α‐helical conformations | HDL particle size on polyacrylamide gel electrophoresis [8]: generated pre‐β1 HDL‐like small particles | Cholesterol, CM (>80 nm) [9, 13]: 173.4 ± 24.0 mg/dL | Cholesterol, HDL (8 to 16 nm) [9, 13]: 20.3 ± 3.1 mg/dL | Cholesterol, LDL (16 to 30 nm) [9, 13]: 157.9 ± 32.1 mg/dL | Cholesterol, VLDL (30 to 80 nm) [9, 13]: 509.1 ± 73.8 mg/dL | Free cholesterol, CM (>80 nm) [9, 13]: 76.6 ± 13.7 mg/dL | Free cholesterol, HDL (8 to 16 nm) [9, 13]: 10.0 ± 1.1 mg/dL | Free cholesterol, LDL (16 to 30 nm) [9, 13]: 75.0 ± 14.1 mg/dL | Free cholesterol, VLDL (30 to 80 nm) [9, 13]: 213.8 ± 33.7 mg/dL | Phospholipids, CM (>80 nm) [9, 13]: 84.3 ± 14.2 mg/dL | Phospholipids, HDL (8 to 16 nm) [9, 13]: 23.1 ± 5.2 mg/dL | Phospholipids, LDL (16 to 30 nm) [9, 13]: 110.6 ± 26.5 mg/dL | Phospholipids, VLDL (30 to 80 nm) [9, 13]: 259.9 ± 44.9 mg/dL | Triglyceride, CM (>80 nm) [9, 13]: 22.1 ± 6.6 mg/dL | Triglyceride, HDL (8 to 16 nm) [9, 13]: 3.7 ± 1.3 mg/dL | Triglyceride, LDL (16 to 30 nm) [9, 13]: 10.4 ± 2.2 mg/dL | Triglyceride, VLDL (30 to 80 nm) [9, 13]: 35.8 ± 9.7 mg/dL | Cholesterol, CM (>80 nm) [9, 14]: 175.4 ± 40.4 mg/dL | Cholesterol, HDL (8 to 16 nm) [9, 14]: 22.0 ± 3.7 mg/dL | Cholesterol, LDL (16 to 30 nm) [9, 14]: 133.1 ± 16.1 mg/dL | Cholesterol, VLDL (30 to 80 nm) [9, 14]: 529.9 ± 135.3 mg/dL | Free cholesterol, CM (>80 nm) [9, 14]: 70.7 ± 14.4 mg/dL | Free cholesterol, HDL (8 to 16 nm) [9, 14]: 9.1 ± 0.6 mg/dL | Free cholesterol, LDL (16 to 30 nm) [9, 14]: 65.6 ± 6.0 mg/dL | Free cholesterol, VLDL (30 to 80 nm) [9, 14]: 220.1 ± 49.0 mg/dL | Phospholipids, CM (>80 nm) [9, 14]: 78.4 ± 15.3 mg/dL | Phospholipids, HDL (8 to 16 nm) [9, 14]: 29.1 ± 4.9 mg/dL | Phospholipids, LDL (16 to 30 nm) [9, 14]: 94.4 ± 10.4 mg/dL | Phospholipids, VLDL (30 to 80 nm) [9, 14]: 263.8 ± 53.4 mg/dL | Triglyceride, CM (>80 nm) [9, 14]: 26.1 ± 16.8 mg/dL | Triglyceride, HDL (8 to 16 nm) [9, 14]: 2.9 ± 1.2 mg/dL | Triglyceride, LDL (16 to 30 nm) [9, 14]: 9.5 ± 2.3 mg/dL | Triglyceride, VLDL (30 to 80 nm) [9, 14]: 38.1 ± 19.4 mg/dL | cholesterol efflux in Tangier disease macrophages vs healthy subject [10]: suppressed | dose dependence of cholesterol efflux on a molar basis ([11]; A172 cells, presence or absence of 5 μmol/L T0901317 or 9-cis-retinoic acid, n=4): dose‐dependent induction of cholesterol efflux with saturation effects | cellular cholesterol efflux: differences of terminal end modifications ([11]; A172 cells, 20 μg/mL, n=5): no influence by the modification of terminal ends | effect of ABCA1 inactivation (probucol) on peptide-mediated cholesterol efflux ([11]; probucol 10 μmol/L, 20 μg/mL): drastically inhibited; also recorded: not completely abolished | relative surface area of aortic plaque lesions [12]: 16.2±5.0%
